Results taken from ChEMBL document CHEMBL4825764, “Flavonoid Monomers as Potent, Nontoxic, and Selective Modulators of the Breast Cancer Resistance Protein (ABCG2)” (J Med Chem, 2021).
Active and inactive are the calls of the source. No cut-off for these calls is given here.

Tests used:
HEK293 = assay: Effect on BCRP protein expression in human HEK293/R2 cells at 1 to 3 uM after 24 hrs by flow cytometric analysis; format: functional, cell-based; conditions: dose 1-3 µM
Summary of the method: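 HEK293/R2 and HEK293/pcDNA3.1 cells were exposed to 0, 1 or 3 μM compound for 24 hr, with 0.1–0.3% DMSO as solvent control. Cells were trypsinized and stained with FITC anti-human BCRP for 45 min at 4 °C, with an IgG2b-FITC isotype control. Surface signal was read by flow cytometry on FL1 over 50,000 events.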

BCRP (ABCG2) ATPase = target: T1, BCRP (ABCG2) ATPase (Homo sapiens, UniProt Q9UNQ0); assay: Effect on vanadate sensitive BCRP ATPase activity in human S1-M1-80 cell membranes preincubated for 30 mins followed by ATP addition and measured after 1 hr by colorimetric assay
T1 sequence (Q9UNQ0 whole entry): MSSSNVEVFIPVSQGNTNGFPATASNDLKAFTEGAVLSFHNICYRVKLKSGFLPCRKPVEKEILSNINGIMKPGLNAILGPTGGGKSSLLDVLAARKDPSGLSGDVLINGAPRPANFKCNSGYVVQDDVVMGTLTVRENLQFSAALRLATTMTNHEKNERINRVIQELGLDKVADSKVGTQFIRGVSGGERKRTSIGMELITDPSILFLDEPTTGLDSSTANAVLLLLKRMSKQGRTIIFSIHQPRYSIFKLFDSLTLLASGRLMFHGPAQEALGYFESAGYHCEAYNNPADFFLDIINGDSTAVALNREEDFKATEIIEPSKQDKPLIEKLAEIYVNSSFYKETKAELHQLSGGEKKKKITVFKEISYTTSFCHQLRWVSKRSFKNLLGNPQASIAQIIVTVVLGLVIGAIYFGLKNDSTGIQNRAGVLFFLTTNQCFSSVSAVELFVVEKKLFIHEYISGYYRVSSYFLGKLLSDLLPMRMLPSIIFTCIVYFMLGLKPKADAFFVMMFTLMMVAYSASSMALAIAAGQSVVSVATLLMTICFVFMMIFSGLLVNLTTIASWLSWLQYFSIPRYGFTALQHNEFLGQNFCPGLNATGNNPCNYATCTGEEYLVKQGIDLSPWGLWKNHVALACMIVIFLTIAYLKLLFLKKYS

[1] = target: T2, Broad substrate specificity ATP-binding cassette transporter ABCG2 (Homo sapiens, UniProt Q9UNQ0); assay: Inhibition of BCRP (unknown origin) expressed in wild-type HEK293 cells mediated mitoxantrone efflux assessed as intracellular mitoxantrone level at 2 uM preincubated with mitoxantrone for 1 hr followed by compound addition and measured upto 150 mins by flow cytometry analysis; format: cell-based; conditions: hek293, 2.5 h
T2 sequence (Q9UNQ0 whole entry): T1 sequence (Q9UNQ0 whole entry)
Summary of the method: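 Cells were preloaded with 5 μM mitoxantrone for 1 hr at 37 °C, washed, then kept in drug-free medium with or without 2 μM modulator. Cells were harvested at 0, 30, 60, 90, 120 and 150 min and intracellular mitoxantrone read by flow cytometry (FL4). Level is expressed as % of the 0-min value.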

[2] = target: T2, Broad substrate specificity ATP-binding cassette transporter ABCG2; assay: Inhibition of BCRP (unknown origin) expressed in HEK293/R2 cells assessed as fold increase in mitoxantrone accumulation at 1 uM after 4 days by flow cytometry analysis; format: cell-based; conditions: hek293/r2, 96 h, time 4 day
Summary of the method: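 HEK293/R2 cells were treated 4 days at 37 °C with 1 μM modulator or 0.1% DMSO, washed, then given the mitoxantrone accumulation assay with flow cytometry read-out. Data are relative to DMSO, N = 5 independent experiments.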

[3] = target: T2, Broad substrate specificity ATP-binding cassette transporter ABCG2; assay: Inhibition of BCRP (unknown origin) expressed in wild type HEK293/pcDNA3.1 cells assessed as increase in intracellular mitoxantrone accumulation at 1 to 2 uM after 2 hrs in presence of mitoxantrone by flow cytometry analysis relative to control; format: cell-based; conditions: hek293, 2 h, dose 1-2 µM
Summary of the method: (§1)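 5 × 10^5 HEK293/pcDNA3.1 or HEK293/R2 cells in 1 mL were incubated 2 hr at 37 °C with 50 μM topotecan or 5 μM mitoxantrone plus 1 or 2 μM modulator, with DMSO as the vehicle control. Cells were washed in cold PBS and resuspended in FACS buffer. Flow cytometry read FL1 (topotecan) or FL4 (mitoxantrone) over 50,000 events, normalized to wild-type cells.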

[4] = target: T2, Broad substrate specificity ATP-binding cassette transporter ABCG2; assay: Inhibition of BCRP (unknown origin) expressed in wild type HEK293/pcDNA3.1 cells assessed as increase in intracellular topotecan accumulation at 1 to 2 uM after 2 hrs in presence of topotecan by flow cytometry analysis relative to control; format: cell-based; conditions: hek293, 2 h, dose 1-2 µM; summary of the method: as §1
L929 = assay: Cytotoxicity against mouse L929 cells assessed as reduction in cell viability; format: cell-based
Homo sapiens [5] = organism: Homo sapiens; assay: Selectivity index, ratio of EC50 for inhibition of MRP1 (unknown origin) expressed in 2008/MRP1 cells assessed as reversal of doxorubicin resistance to EC50 for inhibition of BCRP (unknown origin) transfected in HEK293/R2 cells assessed as reversal of topotecan resistance; format: cell-based
Summary of the method: (§2)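 Selectivity index is the EC50 against the other transporter's line divided by the EC50 in the BCRP line. All values come from 5-day MTS reversal assays. These use topotecan in HEK293/R2 (0–2000 nM) or MCF7-MX100 (0–100 μM), doxorubicin in 2008/MRP1, and paclitaxel in LCC6MDR, each with modulator at 0–1000 nM.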

2008 = assay: Selectivity index, ratio of EC50 for inhibition of MRP1 (unknown origin) expressed in 2008/MRP1 cells assessed as reversal of doxorubicin resistance to Inhibition of BCRP (unknown origin) expressed in MCF7/MX100 cells assessed as reversal of topotecan resistance; format: cell-based; conditions: Homo sapiens; summary of the method: as §2
[6] = target: T2, Broad substrate specificity ATP-binding cassette transporter ABCG2; assay: Inhibition of BCRP (unknown origin) expressed in human HEK293/R2 cells assessed as increase in intracellular topotecan accumulation by measuring fold change at 2 uM after 2 hrs in presence of topotecan by flow cytometry analysis relative to control; format: cell-based; conditions: hek293/r2, 2 h; summary of the method: as §1
[7] = target: T2, Broad substrate specificity ATP-binding cassette transporter ABCG2; assay: Inhibition of BCRP (unknown origin) expressed in human HEK293/R2 cells assessed as increase in intracellular topotecan accumulation by measuring fold change at 1 uM after 2 hrs in presence of topotecan by flow cytometry analysis relative to control; format: cell-based; conditions: hek293/r2, 2 h; summary of the method: as §1
BCRP (ABCG2) = target: T3, BCRP (ABCG2) (Homo sapiens, UniProt Q9UNQ0); assay: Inhibition of BCRP (unknown origin) expressed in HEK293/R2 cells assessed as conformational change by measuring increase in 5D3 shift at 1 uM preincubated for 15 mins followed by FITC mouse antihuman BCRP antibody addition measured after 30 mins by flow cytometry analysis; format: cell-based; conditions: HEK293/R2 cells expressing BCRP, time 45 min
T3 sequence (Q9UNQ0 whole entry): T1 sequence (Q9UNQ0 whole entry)
Summary of the method: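 5 × 10^5 HEK293/R2 cells in FACS buffer were shaken 15 min at 37 °C with 1 μM compound. FITC 5D3 anti-BCRP was then added for 30 min at 37 °C and fluorescence read by flow cytometry on FL1. Compound-only background was subtracted and the untreated DMSO shift removed. Result is % of the 1 μM Ko143-induced shift.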

Homo sapiens [8] = organism: Homo sapiens; assay: Selectivity index, ratio of EC50 for inhibition of P-gp (unknown origin) expressed in LCC6MDR cells assessed as reversal of paclitaxel resistance to EC50 for Inhibition of BCRP (unknown origin) expressed in MCF7/MX100 cells assessed as reversal of topotecan resistance; format: cell-based; summary of the method: as §2

activity at 1 h (BCRP (ABCG2) ATPase): 120% | inhibition (INH) [4]: Not Active | fold change (FC) [6]: 6.8 | fold change (FC) [7]: 8.1 | inhibition at 0.5 h, 1 µM (BCRP (ABCG2)): 100%
Compound: COC(=O)c1cccc(COc2c(-c3ccc(OCCCCc4cn(Cc5ccccc5)nn4)cc3)oc3ccccc3c2=O)c1
Activity (HEK293): inactive | inhibition (INH) [1]: Not Active | fold change (FC) [2]: 3.8 | inhibition (INH) [3]: Not Active | IC50 (L929): > 100 µM | Ratio EC50 (Homo sapiens [5]): 143 | Ratio EC50 2008: 167 | Ratio EC50 (Homo sapiens [8]): 112
